From ChEMBL document CHEMBL5653631, “A Potent and Selective ULK1 Inhibitor Suppresses Autophagy and Sensitizes Cancer Cells to Nutrient Stress” (iScience, 2018)
Each block holds one molecule with its values, some of them ahead of it.

Tests used:
[1] = target: T1, Tyrosine-protein kinase TXK (Homo sapiens) (UniProt P42681); experiment: Inhibition of human recombinant TXK at 500 nM related to control ULK1
T1 sequence (whole entry): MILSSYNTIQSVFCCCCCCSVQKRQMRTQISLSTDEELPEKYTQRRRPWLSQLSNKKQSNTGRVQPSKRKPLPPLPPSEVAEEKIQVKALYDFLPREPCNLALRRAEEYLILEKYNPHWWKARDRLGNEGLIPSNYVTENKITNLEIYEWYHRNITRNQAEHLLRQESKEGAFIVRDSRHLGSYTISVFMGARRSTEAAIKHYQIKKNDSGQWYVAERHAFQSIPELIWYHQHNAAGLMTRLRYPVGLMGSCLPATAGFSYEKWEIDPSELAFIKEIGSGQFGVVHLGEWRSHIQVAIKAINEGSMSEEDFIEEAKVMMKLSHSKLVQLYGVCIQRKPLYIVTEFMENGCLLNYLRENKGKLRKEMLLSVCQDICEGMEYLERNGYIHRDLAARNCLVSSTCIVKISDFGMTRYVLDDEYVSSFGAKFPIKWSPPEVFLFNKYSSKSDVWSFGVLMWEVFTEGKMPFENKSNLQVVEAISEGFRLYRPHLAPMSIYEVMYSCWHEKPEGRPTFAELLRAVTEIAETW

[2] = target: Protein-tyrosine kinase 6 (Homo sapiens) (UniProt Q13882); experiment: Inhibition of human recombinant BRK at 500 nM related to control ULK1
Protein-tyrosine kinase 6 (Homo sapiens), sequence (Q13882 whole entry, looked up): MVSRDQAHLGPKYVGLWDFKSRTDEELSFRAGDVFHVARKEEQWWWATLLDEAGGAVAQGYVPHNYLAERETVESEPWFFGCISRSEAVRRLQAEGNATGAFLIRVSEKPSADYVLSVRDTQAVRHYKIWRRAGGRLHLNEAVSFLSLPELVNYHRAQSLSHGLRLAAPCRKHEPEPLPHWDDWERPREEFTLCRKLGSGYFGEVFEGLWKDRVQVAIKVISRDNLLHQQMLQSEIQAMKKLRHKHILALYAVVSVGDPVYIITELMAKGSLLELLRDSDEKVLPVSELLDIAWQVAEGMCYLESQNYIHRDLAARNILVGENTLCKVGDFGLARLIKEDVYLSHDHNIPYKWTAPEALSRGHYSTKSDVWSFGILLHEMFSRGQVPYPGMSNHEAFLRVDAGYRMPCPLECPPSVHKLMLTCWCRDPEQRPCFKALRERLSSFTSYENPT

[3] = target: T2, Ephrin type-B receptor 1 (Homo sapiens) (UniProt P54762); experiment: Inhibition of human recombinant EphB1 at 40 nM related to control ULK1
T2 sequence (whole entry): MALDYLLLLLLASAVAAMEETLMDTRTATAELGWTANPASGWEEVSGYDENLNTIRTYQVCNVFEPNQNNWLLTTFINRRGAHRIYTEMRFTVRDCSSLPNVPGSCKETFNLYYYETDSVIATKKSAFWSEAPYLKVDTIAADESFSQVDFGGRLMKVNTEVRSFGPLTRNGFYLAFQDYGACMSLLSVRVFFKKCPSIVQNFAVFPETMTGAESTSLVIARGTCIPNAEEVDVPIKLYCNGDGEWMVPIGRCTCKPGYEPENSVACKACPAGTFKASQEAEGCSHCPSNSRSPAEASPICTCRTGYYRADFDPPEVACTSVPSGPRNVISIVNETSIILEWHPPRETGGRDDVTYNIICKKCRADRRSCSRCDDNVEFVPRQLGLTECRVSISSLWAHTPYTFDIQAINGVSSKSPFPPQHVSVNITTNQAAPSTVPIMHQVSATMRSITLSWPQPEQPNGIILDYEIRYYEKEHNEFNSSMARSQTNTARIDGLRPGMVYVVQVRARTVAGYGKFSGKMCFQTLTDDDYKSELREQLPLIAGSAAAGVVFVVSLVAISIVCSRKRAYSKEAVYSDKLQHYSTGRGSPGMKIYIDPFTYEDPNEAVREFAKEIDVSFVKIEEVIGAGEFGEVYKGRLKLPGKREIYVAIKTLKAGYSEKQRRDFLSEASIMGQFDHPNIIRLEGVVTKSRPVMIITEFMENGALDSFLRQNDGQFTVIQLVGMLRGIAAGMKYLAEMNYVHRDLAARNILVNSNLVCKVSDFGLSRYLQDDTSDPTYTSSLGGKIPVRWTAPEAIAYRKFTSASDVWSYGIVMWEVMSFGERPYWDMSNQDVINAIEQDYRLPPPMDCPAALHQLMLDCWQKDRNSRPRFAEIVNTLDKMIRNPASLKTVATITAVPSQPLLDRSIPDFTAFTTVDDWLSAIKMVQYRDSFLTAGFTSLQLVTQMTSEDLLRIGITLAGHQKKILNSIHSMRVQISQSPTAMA

[4] = target: T3, Serine/threonine-protein kinase TBK1 (Homo sapiens) (UniProt Q9UHD2); experiment: Inhibition of human recombinant TBK1 at 40 nM in presence of ATP by radiometric assay relative to control
T3 sequence (whole entry): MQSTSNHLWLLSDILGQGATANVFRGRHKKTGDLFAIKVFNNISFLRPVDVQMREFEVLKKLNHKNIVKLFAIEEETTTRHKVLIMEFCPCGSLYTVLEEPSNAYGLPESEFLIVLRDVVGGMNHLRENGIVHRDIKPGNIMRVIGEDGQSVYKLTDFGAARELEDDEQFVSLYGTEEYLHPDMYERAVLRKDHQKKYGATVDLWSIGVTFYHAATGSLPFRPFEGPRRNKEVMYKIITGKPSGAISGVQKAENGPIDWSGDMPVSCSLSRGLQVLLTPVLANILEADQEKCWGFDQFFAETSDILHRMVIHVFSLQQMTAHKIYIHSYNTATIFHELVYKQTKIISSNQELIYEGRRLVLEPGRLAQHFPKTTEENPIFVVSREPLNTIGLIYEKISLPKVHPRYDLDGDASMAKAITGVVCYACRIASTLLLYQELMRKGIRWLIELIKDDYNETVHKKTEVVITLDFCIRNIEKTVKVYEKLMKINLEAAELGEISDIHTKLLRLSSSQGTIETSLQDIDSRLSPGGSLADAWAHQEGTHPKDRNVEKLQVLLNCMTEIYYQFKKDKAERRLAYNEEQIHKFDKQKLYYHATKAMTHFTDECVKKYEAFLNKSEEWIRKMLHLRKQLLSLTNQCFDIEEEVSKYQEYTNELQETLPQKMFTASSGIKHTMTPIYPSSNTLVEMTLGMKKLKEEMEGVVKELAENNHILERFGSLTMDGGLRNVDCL

[5] = target: 5'-AMP-activated protein kinase catalytic subunit alpha-2 (Homo sapiens) (UniProt P54646); experiment: Inhibition of human recombinant AMPKa2 at 40 nM in presence of ATP by radiometric assay relative to control
5'-AMP-activated protein kinase catalytic subunit alpha-2 (Homo sapiens), sequence (P54646 whole entry, looked up): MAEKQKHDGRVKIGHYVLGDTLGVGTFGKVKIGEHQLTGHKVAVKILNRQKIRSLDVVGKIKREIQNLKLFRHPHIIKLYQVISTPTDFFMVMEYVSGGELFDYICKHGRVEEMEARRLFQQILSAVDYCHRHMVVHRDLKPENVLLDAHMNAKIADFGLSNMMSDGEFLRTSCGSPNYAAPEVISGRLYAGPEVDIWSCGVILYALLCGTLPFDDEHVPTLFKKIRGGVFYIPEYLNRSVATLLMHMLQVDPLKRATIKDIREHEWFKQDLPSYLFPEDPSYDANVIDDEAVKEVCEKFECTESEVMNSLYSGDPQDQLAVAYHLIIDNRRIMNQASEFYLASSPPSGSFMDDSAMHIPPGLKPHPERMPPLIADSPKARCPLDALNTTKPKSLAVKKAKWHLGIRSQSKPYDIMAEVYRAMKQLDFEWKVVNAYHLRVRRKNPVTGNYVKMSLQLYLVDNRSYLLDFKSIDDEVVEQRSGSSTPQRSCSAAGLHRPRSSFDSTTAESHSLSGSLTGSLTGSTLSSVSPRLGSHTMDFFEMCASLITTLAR
Outline: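 Panel of 327 recombinant human kinases, each assayed in vitro by radiometric activity assay in duplicate at a single inhibitor concentration per compound, chosen with reference to its ULK1 inhibition. Activity remaining was expressed as percent of vehicle control, and percent inhibition was calculated as 100 minus percent activity remaining.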

[6] = target: Protein kinase C theta type (Homo sapiens) (UniProt Q04759); experiment: Inhibition of human recombinant PKCt at 15 nM in presence of ATP by radiometric assay relative to control
Protein kinase C theta type (Homo sapiens), sequence (Q04759 whole entry, looked up): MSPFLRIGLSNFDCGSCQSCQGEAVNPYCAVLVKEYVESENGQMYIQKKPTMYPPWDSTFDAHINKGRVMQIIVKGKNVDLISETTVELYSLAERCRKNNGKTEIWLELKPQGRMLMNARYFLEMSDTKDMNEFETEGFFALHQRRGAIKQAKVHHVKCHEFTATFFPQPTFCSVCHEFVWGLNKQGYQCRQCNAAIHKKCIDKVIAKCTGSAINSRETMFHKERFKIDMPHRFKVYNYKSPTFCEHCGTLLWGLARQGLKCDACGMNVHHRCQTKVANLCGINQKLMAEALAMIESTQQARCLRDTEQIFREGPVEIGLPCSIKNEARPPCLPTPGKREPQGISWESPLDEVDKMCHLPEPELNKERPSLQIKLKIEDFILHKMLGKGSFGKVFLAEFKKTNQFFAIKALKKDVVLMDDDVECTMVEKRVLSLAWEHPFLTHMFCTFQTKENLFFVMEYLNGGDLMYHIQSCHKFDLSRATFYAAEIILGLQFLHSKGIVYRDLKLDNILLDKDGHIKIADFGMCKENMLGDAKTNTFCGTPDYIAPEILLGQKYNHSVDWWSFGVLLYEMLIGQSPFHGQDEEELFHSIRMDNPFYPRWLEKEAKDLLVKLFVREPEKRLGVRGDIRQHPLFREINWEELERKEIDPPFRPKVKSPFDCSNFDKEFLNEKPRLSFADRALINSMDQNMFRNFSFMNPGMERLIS

fold change (FC) [1]: 0.23 | fold change (FC) [2]: 0.03
Compound: CNC(=O)c1ccccc1Oc1nc(Nc2cc(OC)c(OC)c(OC)c2)ncc1Br

fold change (FC) [3]: 0.01 | inhibition [4]: 26% | inhibition [5]: 7%
Compound: O=C(N[C@@H](C1CC1)C(F)(F)F)c1cc(-c2cnn3cc(-c4ccc(F)cc4)cnc23)cs1

inhibition [6]: 0%
Compound: CC(C)[C@H](NC(=O)c1cc(-c2cnn3cc(-c4ccc(OCCN5CCCCC5)cc4)cnc23)cs1)C(F)(F)F
